Measurements published in ChEMBL document CHEMBL4765307, “Design, synthesis and biological activity of novel 2,3,4,5-tetra-substituted thiophene derivatives as PI3Kα inhibitors with potent antitumor activity” (Eur J Med Chem, 2020).
Blank lines part the entries; values can stand above or below the compound they belong to.

Columns and labels:
[1] = biological target: PI3-kinase p110-alpha/p85-alpha (Homo sapiens, UniProt P42336); assay: Inhibition of His-tagged human full length PI3Kalpha coexpressed with p85 alpha in baculovirus expression system using PIP2 peptide as substrate incubated for 1 hr in presence ATP by Kinase-Glo assay
PI3K p110 beta/p85 alpha = PI3K p110 beta/p85 alpha (Homo sapiens, UniProt P42338); assay: Inhibition of N-terminal His6-tagged human recombinant full length PI3Kbeta co-expressed with human recombinant full length P85alpha in baculovirus infected Sf21 cells using PIP2 peptide as substrate incubated for 1 hr in presence ATP by ADP-Glo Kinase Assay
Summary of the method: (§1)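 ADP-Glo reagent 1 for 40 min, then reagent 2 with 60 min equilibration before reading. IC50 taken from inhibition curves; average of at least two runs.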

[2] = biological target: Phosphatidylinositol 4,5-bisphosphate 3-kinase catalytic subunit gamma isoform (Homo sapiens, UniProt P48736); assay: Inhibition of GST-tagged human recombinant PI3Kgamma catalytic domain (468 to 1203 residues) expressed in insect cells using PIP2 peptide as substrate incubated for 1 hr in presence ATP by ADP-Glo Kinase Assay; summary of the method: as §1
[3] = biological target: Serine/threonine-protein kinase mTOR (Homo sapiens, UniProt P42345); assay: Inhibition of N-terminal FLAG-tagged human recombinant mTOR (1362 to end residues) using ULight-4E-BP1 (Thr37/46) peptide as substrate incubated for 1 hr in presence of ATP by Lance Ultra assay
Summary of the method: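 ULight-4E-BP1 (Thr37/46) peptide with 13 µM ATP; 1 h at room temperature. Stopped with EDTA quench buffer plus Eu-anti-phospho-4E-BP1, 15 min shake and 60 min equilibration, TR-FRET read. IC50 from inhibition curves; average of at least two runs.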

U-87 MG = assay: Antiproliferative activity against human U87MG cells harboring PTEN deletion assessed as reduction in cell viability after 3 days by CellTiter-Glo luminescence assay; assay type: functional, cell-based, U-87MG ATCC; conditions: 72 h
Summary of the method: (§2)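 ATCC lines, 10% FBS: T47D, H1975, H460 in RPMI1640; U87MG in DMEM; A549 in F12K. Seeded 3×10^3 per well the day before, exposed to 3-fold serial dilutions or DMSO for 3 days at 37 °C, 5% CO2; CellTiter-Glo luminescence.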

T47D = assay: Antiproliferative activity against human T47D cells harboring PIK3CA mutation assessed as reduction in cell viability after 3 days by CellTiter-Glo luminescence assay; assay type: functional, cell-based; conditions: 72 h; summary of the method: as §2
NCI-H1975 = assay: Antiproliferative activity against human NCI-H1975 cells harboring PIK3CA mutation assessed as reduction in cell viability after 3 days by CellTiter-Glo luminescence assay; assay type: functional, cell-based; conditions: NCI-H1975, 72 h; summary of the method: as §2
NCI-H460 = assay: Antiproliferative activity against human NCI-H460 cells harboring PIK3CA mutation assessed as reduction in cell viability after 3 days by CellTiter-Glo luminescence assay; assay type: functional, cell-based; conditions: NCI-H460, 72 h; summary of the method: as §2
A549 = assay: Antiproliferative activity against human A549 cells assessed as reduction in cell viability after 3 days by CellTiter-Glo luminescence assay; assay type: functional, cell-based; conditions: A549, 72 h; summary of the method: as §2
[4] = biological target: PI3-kinase p110-delta/p85-alpha (Homo sapiens, UniProt O00329); assay: Inhibition of N-terminal His6-tagged human recombinant full length PI3Kdelta co-expressed with human recombinant full length P85alpha in baculovirus infected Sf21 cells using PIP2 peptide as substrate incubated for 2 hrs in presence ATP by ADP-Glo Kinase Assay
Summary of the method: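 ADP-Glo reagent 1 for 40 min, then reagent 2 with 60 min equilibration. IC50 from inhibition curves; average of at least two runs.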

[5] = biological target: Phosphatidylinositol 4,5-bisphosphate 3-kinase catalytic subunit alpha isoform (Homo sapiens) (UniProt P42336); assay: Inhibition of PI3Kalpha in human T47D cells assessed as inhibition of insulin-stimulated Akt phosphorylation at Ser473 residue at 3 uM preincubated for 2 hrs followed by incubation with insulin for 2 hrs by western blot analysis relative to control; assay type: cell-based; conditions: time 4.0 hrs
Summary of the method: (§3)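 T47D cells given compound at 37 °C for 2 h, then stimulated with 1 µg/mL insulin for 2 h; lysed in RIPA with protease/phosphatase inhibitors and 1 mM PMSF; BCA-normalised SDS-PAGE, PVDF blot probed overnight at 4 °C for total Akt and pAkt Ser473, infrared secondary detection.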

[6] = biological target: Phosphatidylinositol 4,5-bisphosphate 3-kinase catalytic subunit alpha isoform (Homo sapiens) (UniProt P42336); assay: Inhibition of PI3Kalpha in human T47D cells assessed as inhibition of insulin-stimulated Akt phosphorylation at Ser473 residue at 1 uM preincubated for 2 hrs followed by incubation with insulin for 2 hrs by western blot analysis relative to control; assay type: cell-based; conditions: time 4.0 hrs; summary of the method: as §3
[7] = biological target: Phosphatidylinositol 4,5-bisphosphate 3-kinase catalytic subunit alpha isoform (Homo sapiens) (UniProt P42336); assay: Inhibition of PI3Kalpha in human T47D cells assessed as inhibition of insulin-stimulated Akt phosphorylation at Ser473 residue at 0.3 uM preincubated for 2 hrs followed by incubation with insulin for 2 hrs by western blot analysis relative to control; assay type: cell-based; conditions: time 4.0 hrs; summary of the method: as §3
[8] = biological target: Phosphatidylinositol 4,5-bisphosphate 3-kinase catalytic subunit alpha isoform (Homo sapiens) (UniProt P42336); assay: Inhibition of PI3Kalpha in human T47D cells assessed as inhibition of insulin-stimulated Akt phosphorylation at Ser473 residue at 0.1 uM preincubated for 2 hrs followed by incubation with insulin for 2 hrs by western blot analysis relative to control; assay type: cell-based; conditions: time 4.0 hrs; summary of the method: as §3

Sequence of Phosphatidylinositol 4,5-bisphosphate 3-kinase catalytic subunit alpha isoform (Homo sapiens) (P42336 whole entry, canonical isoform): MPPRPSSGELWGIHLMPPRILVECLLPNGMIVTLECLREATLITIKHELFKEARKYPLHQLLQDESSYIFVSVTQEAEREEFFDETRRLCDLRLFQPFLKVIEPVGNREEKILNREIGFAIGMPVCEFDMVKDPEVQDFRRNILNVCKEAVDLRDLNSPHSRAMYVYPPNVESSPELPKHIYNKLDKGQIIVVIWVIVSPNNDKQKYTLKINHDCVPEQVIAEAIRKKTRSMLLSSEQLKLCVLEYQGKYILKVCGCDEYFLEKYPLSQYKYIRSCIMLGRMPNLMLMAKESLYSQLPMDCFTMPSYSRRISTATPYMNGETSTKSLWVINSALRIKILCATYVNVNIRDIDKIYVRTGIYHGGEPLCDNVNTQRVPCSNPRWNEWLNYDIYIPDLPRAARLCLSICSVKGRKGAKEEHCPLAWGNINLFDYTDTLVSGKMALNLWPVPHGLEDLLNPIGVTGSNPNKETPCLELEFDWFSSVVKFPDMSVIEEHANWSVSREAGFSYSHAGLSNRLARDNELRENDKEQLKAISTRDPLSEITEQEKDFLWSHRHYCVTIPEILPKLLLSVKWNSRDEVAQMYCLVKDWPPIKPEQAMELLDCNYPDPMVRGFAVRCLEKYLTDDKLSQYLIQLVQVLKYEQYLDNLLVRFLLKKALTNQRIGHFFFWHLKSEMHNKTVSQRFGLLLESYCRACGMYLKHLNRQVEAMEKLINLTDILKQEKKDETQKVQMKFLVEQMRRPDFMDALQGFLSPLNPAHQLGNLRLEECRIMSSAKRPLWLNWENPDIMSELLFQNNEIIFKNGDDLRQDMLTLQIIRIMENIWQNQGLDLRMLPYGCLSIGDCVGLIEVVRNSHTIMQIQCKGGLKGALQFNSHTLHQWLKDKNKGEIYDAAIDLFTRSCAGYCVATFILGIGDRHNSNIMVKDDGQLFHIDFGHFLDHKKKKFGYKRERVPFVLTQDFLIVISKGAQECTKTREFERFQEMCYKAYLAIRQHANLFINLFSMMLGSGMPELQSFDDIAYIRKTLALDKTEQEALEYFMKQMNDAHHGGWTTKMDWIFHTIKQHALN
Sequence of PI3-kinase p110-alpha/p85-alpha (P27986 whole entry): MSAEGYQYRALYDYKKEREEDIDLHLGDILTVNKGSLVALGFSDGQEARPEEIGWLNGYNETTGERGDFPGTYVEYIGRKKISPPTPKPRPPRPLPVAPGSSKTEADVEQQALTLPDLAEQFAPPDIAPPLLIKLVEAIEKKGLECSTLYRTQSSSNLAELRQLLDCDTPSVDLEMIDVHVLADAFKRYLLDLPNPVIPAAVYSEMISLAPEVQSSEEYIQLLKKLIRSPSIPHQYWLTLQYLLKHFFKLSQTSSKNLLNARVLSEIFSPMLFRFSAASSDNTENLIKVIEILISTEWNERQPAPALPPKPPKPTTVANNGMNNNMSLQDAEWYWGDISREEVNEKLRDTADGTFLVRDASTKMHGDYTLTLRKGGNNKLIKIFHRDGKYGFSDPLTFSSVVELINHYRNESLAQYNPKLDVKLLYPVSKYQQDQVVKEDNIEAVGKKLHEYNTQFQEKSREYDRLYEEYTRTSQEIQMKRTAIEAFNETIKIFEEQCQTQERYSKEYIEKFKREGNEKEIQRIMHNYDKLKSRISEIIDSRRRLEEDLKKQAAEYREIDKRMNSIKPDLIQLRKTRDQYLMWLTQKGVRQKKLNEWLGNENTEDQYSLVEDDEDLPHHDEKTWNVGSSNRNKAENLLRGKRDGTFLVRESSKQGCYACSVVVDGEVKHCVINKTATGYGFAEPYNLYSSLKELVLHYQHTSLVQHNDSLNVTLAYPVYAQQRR
Sequence of PI3-kinase p110-alpha/p85-alpha (P42336 whole entry): as the sequence (P42336 whole entry, canonical isoform) above
Sequence of PI3K p110 beta/p85 alpha (P27986 whole entry): as the sequence (P27986 whole entry) above
Sequence of PI3K p110 beta/p85 alpha (P42338 whole entry): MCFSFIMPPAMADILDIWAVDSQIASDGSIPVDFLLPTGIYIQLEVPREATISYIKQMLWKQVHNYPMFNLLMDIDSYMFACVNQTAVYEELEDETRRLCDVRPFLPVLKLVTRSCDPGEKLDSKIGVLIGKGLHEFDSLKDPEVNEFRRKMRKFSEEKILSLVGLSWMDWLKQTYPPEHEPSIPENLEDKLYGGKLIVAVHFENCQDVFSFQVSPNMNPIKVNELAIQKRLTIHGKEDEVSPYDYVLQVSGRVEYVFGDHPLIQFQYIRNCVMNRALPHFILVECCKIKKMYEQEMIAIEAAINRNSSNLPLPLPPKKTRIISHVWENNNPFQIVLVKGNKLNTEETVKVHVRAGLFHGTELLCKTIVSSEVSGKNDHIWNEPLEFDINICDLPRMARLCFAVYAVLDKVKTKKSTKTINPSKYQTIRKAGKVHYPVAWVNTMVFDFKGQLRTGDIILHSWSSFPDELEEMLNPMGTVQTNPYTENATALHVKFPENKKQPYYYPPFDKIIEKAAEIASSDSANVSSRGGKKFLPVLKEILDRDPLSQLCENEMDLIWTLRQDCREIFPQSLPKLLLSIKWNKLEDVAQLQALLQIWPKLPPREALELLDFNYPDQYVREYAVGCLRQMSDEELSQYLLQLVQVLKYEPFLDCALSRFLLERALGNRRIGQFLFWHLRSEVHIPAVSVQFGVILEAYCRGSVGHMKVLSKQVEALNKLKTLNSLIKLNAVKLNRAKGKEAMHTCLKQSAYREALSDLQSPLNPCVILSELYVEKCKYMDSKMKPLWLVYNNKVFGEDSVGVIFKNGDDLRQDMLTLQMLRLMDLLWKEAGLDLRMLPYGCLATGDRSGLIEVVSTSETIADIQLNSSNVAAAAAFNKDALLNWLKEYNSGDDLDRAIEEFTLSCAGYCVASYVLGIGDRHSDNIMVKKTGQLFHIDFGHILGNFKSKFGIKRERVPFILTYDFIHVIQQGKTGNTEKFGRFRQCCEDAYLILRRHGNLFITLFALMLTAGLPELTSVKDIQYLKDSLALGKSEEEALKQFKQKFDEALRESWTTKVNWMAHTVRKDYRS
Sequence of PI3-kinase p110-delta/p85-alpha (P27986 whole entry): as the sequence (P27986 whole entry) above
Sequence of PI3-kinase p110-delta/p85-alpha (O00329 whole entry): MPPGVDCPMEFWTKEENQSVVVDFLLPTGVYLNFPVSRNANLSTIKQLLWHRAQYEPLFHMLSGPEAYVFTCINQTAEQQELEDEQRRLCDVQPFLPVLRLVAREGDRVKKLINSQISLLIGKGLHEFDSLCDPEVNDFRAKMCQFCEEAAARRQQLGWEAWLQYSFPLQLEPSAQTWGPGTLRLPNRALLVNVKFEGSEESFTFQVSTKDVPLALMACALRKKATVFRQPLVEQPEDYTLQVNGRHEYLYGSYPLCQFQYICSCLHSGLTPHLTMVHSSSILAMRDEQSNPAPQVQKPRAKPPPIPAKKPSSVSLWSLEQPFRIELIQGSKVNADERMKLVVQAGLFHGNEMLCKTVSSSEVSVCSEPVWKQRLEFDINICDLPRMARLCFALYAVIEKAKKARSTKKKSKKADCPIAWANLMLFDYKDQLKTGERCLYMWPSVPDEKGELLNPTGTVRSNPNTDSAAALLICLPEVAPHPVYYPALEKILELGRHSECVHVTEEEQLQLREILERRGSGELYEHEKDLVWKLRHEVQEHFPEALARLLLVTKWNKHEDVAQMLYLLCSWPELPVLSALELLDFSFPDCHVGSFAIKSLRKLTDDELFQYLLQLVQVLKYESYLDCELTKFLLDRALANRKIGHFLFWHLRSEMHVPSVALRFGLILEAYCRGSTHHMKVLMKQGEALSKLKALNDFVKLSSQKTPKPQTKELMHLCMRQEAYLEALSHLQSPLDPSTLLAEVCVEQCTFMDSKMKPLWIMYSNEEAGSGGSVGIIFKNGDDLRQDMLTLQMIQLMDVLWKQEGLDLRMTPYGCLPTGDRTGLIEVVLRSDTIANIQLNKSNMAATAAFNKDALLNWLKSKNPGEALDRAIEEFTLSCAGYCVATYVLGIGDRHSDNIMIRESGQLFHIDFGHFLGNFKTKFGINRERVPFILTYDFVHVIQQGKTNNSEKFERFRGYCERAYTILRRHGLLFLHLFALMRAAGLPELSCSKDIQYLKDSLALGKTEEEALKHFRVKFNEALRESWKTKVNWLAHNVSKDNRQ

Structure (SMILES): N#Cc1c(N2CCOCC2)sc(-c2nc[nH]n2)c1-c1ccc(NC(=O)N/N=C/c2ccco2)cc1
IC50 [1]: 13.3 nM
IC50 (PI3K p110 beta/p85 alpha): 74 nM
IC50 [2]: 204 nM
IC50 [3]: 598 nM
IC50 (U-87 MG): 12.3 µM
IC50 (T47D): 2680 nM
IC50 (NCI-H1975): 12.9 µM
IC50 (NCI-H460): 1220 nM
IC50 (A549): 19.4 µM
IC50 [4]: 74 nM

Structure (SMILES): N#Cc1c(N2CCOCC2)sc(-c2nc[nH]n2)c1-c1ccc(NC(=O)Nc2ccc(F)cc2)cc1
IC50 [1]: 35.3 nM
IC50 (PI3K p110 beta/p85 alpha): 95 nM
IC50 [2]: 289 nM
IC50 [3]: 1660 nM
IC50 (U-87 MG): 3.35 µM
IC50 (T47D): 520 nM
IC50 (NCI-H1975): 2.04 µM
IC50 (NCI-H460): 590 nM
IC50 (A549): 5.52 µM
IC50 [4]: 238 nM

Structure (SMILES): N#Cc1c(N2CCOCC2)sc(-c2nc[nH]n2)c1-c1ccc(NC(=O)Nc2cccc(Br)c2)cc1
IC50 [1]: 239 nM

Structure (SMILES): N#Cc1ccc(NC(=O)Nc2ccc(-c3c(-c4nc[nH]n4)sc(N4CCOCC4)c3C#N)cc2)cc1
IC50 [1]: 290 nM

Structure (SMILES): N#Cc1ccc(-c2c(-c3nnc[nH]3)sc(N3CCOCC3)c2C#N)c(F)c1
IC50 [1]: 5.4 nM
IC50 (PI3K p110 beta/p85 alpha): 124 nM
IC50 [2]: 60 nM
IC50 [3]: 4060 nM
IC50 [4]: 15 nM

Structure (SMILES): N#Cc1c(N2CCOCC2)sc(-c2nc[nH]n2)c1-c1ccc(NC(=O)Nc2ccc(OC(F)(F)F)cc2)cc1
IC50 [1]: 835 nM

Structure (SMILES): N#Cc1c(N2CCOCC2)sc(-c2nc[nH]n2)c1-c1ccc(NC(=O)N/N=C/c2ccc[nH]2)cc1
IC50 [1]: 9.4 nM

Structure (SMILES): N#Cc1c(N2CCOCC2)sc(-c2nc[nH]n2)c1-c1ccc(NC(=O)N/N=C/c2cccc(Br)c2)cc1
IC50 [1]: 89.8 nM

Structure (SMILES): Cc1cc(/C=N/NC(=O)Nc2ccc(-c3c(-c4nc[nH]n4)sc(N4CCOCC4)c3C#N)cc2)cc(C)c1O
IC50 [1]: 20.3 nM

Structure (SMILES): N#Cc1c(N2CCOCC2)sc(-c2nc[nH]n2)c1-c1ccc(NC(=O)N/N=C/c2ccccn2)cc1
IC50 [1]: 6.5 nM
IC50 (PI3K p110 beta/p85 alpha): 53 nM
IC50 [2]: 274 nM
IC50 [3]: 416 nM
IC50 (U-87 MG): 22.1 µM
IC50 (T47D): 2130 nM
IC50 (NCI-H1975): 11.2 µM
IC50 (NCI-H460): 2690 nM
IC50 (A549): 18.5 µM
IC50 [4]: 49 nM

Structure (SMILES): N#Cc1c(N2CCOCC2)sc(-c2nc[nH]n2)c1-c1ccc(NC(=O)Nc2ccccc2)cc1
IC50 [1]: 116 nM

Structure (SMILES): COc1ccccc1NC(=O)Nc1ccc(-c2c(-c3nc[nH]n3)sc(N3CCOCC3)c2C#N)cc1
IC50 [1]: 105 nM

Structure (SMILES): N#Cc1c(N2CCOCC2)sc(-c2nc[nH]n2)c1-c1ccc(NC(=O)N/N=C/c2ccc(OC(F)(F)F)cc2)cc1
IC50 [1]: 631 nM

Structure (SMILES): N#Cc1c(N2CCOCC2)sc(-c2nc[nH]n2)c1-c1ccc(NC(=O)N/N=C/c2ccc(F)cc2)cc1
IC50 [1]: 75.5 nM

More lines, now with the values ahead:

IC50 [1]: 110 nM
Structure (SMILES): COc1cc(/C=N/NC(=O)Nc2ccc(-c3c(-c4nc[nH]n4)sc(N4CCOCC4)c3C#N)cc2)cc(OC)c1OC

IC50 (U-87 MG): 2.31 µM
IC50 (T47D): 340 nM
IC50 (NCI-H1975): 0.94 µM
IC50 (NCI-H460): 120 nM
IC50 (A549): 3.58 µM
inhibition [5]: 86%
inhibition [6]: 83%
inhibition [7]: 73%
inhibition [8]: 65%
Structure (SMILES): N#Cc1ccc(-c2c(-c3ncn[nH]3)sc(N3CCOCC3)c2C#N)c(F)c1

IC50 [1]: 72 nM
Structure (SMILES): COc1ccc(/C=N/NC(=O)Nc2ccc(-c3c(-c4nc[nH]n4)sc(N4CCOCC4)c3C#N)cc2)cc1

IC50 [3]: 1460 nM
Structure (SMILES): Cc1nc(NC(=O)N2CCC[C@H]2C(N)=O)sc1-c1ccnc(C(C)(C)C(F)(F)F)c1 [ALPELISIB]

IC50 [1]: 22.3 nM
IC50 (PI3K p110 beta/p85 alpha): 89 nM
IC50 [2]: 302 nM
IC50 [3]: 1590 nM
IC50 (U-87 MG): 3.98 µM
IC50 (T47D): 410 nM
IC50 (NCI-H1975): 1.52 µM
IC50 (NCI-H460): 400 nM
IC50 (A549): 4.19 µM
IC50 [4]: 334 nM
Structure (SMILES): N#Cc1c(N2CCOCC2)sc(-c2nc[nH]n2)c1-c1ccc(NC(=O)Nc2ccccc2F)cc1

IC50 [1]: 76.6 nM
Structure (SMILES): N#Cc1c(N2CCOCC2)sc(-c2nc[nH]n2)c1-c1ccc(NC(=O)N/N=C/c2ccccc2)cc1

IC50 [1]: 407 nM
Structure (SMILES): N#Cc1c(N2CCOCC2)sc(-c2nc[nH]n2)c1-c1ccc(NC(=O)Nc2ccc(F)c(Cl)c2)cc1

IC50 [1]: 151 nM
Structure (SMILES): N#Cc1c(N2CCOCC2)sc(-c2nc[nH]n2)c1-c1ccc(NC(=O)Nc2cccc(F)c2)cc1

IC50 [1]: 95.8 nM
Structure (SMILES): Cc1ccc(NC(=O)Nc2ccc(-c3c(-c4nc[nH]n4)sc(N4CCOCC4)c3C#N)cc2)cc1

IC50 [1]: 17.7 nM
IC50 (PI3K p110 beta/p85 alpha): 43 nM
IC50 [2]: 440 nM
IC50 [3]: 489 nM
IC50 (U-87 MG): 13 µM
IC50 (T47D): 2220 nM
IC50 (NCI-H1975): 9.76 µM
IC50 (NCI-H460): 1390 nM
IC50 (A549): 12.7 µM
IC50 [4]: 72 nM
Structure (SMILES): N#Cc1c(N2CCOCC2)sc(-c2nc[nH]n2)c1-c1ccc(NC(=O)N/N=C/c2cccc(O)c2)cc1

IC50 [1]: 403 nM
Structure (SMILES): N#Cc1c(N2CCOCC2)sc(-c2nc[nH]n2)c1-c1ccc(NC(=O)Nc2ccc(C(F)(F)F)cc2)cc1

IC50 [1]: 323 nM
Structure (SMILES): N#Cc1c(N2CCOCC2)sc(-c2nc[nH]n2)c1-c1ccc(NC(=O)N/N=C/c2c(Cl)cccc2Cl)cc1

IC50 [1]: 21.9 nM
Structure (SMILES): N#Cc1c(N2CCOCC2)sc(-c2nc[nH]n2)c1-c1ccc(NC(=O)N/N=C/c2ccc(O)c(O)c2)cc1

IC50 [1]: 344 nM
Structure (SMILES): Cc1cccc(C)c1NC(=O)Nc1ccc(-c2c(-c3nc[nH]n3)sc(N3CCOCC3)c2C#N)cc1
